From ChEMBL document CHEMBL1156869, “Selective inhibitors of the JMJD2 histone demethylases: combined nondenaturing mass spectrometric screening and crystallographic approaches” (J Med Chem, 2010)
Activity calls are given as the source filed them. The calls are words filed in the database; no cut-off is given here.

Assays:
[1] = Inhibition of JMJD2E by ESI-MS binding assay
Outline: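 Nondenaturing ESI-MS binding: His-tagged JMJD2E desalted into 15 mM ammonium acetate pH 7.5. Protein (15 μM) mixed with 1 equiv Fe(II) and 1 equiv inhibitor, incubated 30 min at 37 °C, then analysed on a Q-TOF by nanospray. Read-out: ratio of JMJD2E–inhibitor complex to free JMJD2E.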

[2] = Binding to JMJD2E by nondenaturing ESI-MS, ratio of JMJD2E-inhibitor complex to free JMJD2E
[3] = Inhibition of JMJD2E by FDH coupled assay
Outline: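 Formaldehyde dehydrogenase-coupled demethylation assay with initial rates from NADH production. IC50 determined from these rates; detection limit about 1 μM IC50.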

[4] = Inhibition of JMJD2E by MALDI-TOF assay
[5] = molecular target: T1, Lysine-specific demethylase 4A (Homo sapiens, UniProt O75164); experiment: Inhibition of JMJD2A by MALDI-TOF assay
T1 sequence (O75164 whole entry): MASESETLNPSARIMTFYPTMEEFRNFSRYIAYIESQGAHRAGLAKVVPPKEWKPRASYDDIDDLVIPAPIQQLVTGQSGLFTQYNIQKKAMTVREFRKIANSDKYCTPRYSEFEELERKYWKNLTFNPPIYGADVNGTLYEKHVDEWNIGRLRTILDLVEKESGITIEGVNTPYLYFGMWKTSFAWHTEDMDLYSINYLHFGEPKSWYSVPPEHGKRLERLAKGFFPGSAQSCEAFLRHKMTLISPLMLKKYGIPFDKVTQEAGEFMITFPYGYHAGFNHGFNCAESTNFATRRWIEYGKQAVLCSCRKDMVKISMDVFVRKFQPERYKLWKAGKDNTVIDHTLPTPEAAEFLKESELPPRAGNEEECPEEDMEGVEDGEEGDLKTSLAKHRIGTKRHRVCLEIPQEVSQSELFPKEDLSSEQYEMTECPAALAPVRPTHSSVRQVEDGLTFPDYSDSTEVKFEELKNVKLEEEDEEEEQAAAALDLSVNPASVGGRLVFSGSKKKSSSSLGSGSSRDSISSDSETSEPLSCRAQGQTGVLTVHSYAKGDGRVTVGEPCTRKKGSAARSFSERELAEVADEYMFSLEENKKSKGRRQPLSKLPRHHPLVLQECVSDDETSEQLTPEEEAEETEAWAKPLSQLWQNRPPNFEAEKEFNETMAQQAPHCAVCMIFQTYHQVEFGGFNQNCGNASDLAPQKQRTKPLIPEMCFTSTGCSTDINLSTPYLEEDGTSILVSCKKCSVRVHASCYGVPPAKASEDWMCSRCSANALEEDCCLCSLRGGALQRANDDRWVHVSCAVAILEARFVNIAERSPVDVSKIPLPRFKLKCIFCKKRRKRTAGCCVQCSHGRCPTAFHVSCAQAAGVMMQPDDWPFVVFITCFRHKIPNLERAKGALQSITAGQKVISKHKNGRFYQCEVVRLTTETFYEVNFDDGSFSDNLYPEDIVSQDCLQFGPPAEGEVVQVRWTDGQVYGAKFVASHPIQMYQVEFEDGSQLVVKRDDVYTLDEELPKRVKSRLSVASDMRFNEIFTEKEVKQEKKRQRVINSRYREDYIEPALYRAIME
Outline: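 Reaction started with 2OG (10 μM) and ARKme3STGGK peptide (10 μM), then 30 min at 37 °C. Quenched with methanol. MALDI-TOF methylation-state intensities gave % demethylation; IC50 from concentration variation.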

Homo sapiens = species on record: Homo sapiens; experiment: Inhibition of human […] by CODD biochemical assay

Row | Activity [1] | Ratio [2] | IC50 [3] [µM] | IC50 [4] [µM] | IC50 [5] [µM] | Activity (Homo sapiens) | Structure (SMILES)
1 | Active |  |  |  |  |  | O=C(O)C(=O)N[C@H](Cc1ccc(OC(=O)c2cnn(-c3ccc(Cl)cc3)c2C(F)(F)F)cc1)C(=O)O
2 | Active |  |  |  |  |  | Cc1noc(C)c1C(=O)Oc1ccc(C[C@@H](NC(=O)C(=O)O)C(=O)O)cc1
3 | Active | 3.1 | 14.7 |  |  |  | O=C(O)C(=O)N[C@H](Cc1ccc(OCc2ccccc2[N+](=O)[O-])cc1)C(=O)O
4 | Active | 0.9 | 185 |  |  |  | CC(C)(C)C(=O)COc1ccc(C[C@@H](NC(=O)C(=O)O)C(=O)O)cc1
5 | Active | 3.6 | 16.6 | 25 | 10 |  | O=C(O)C(=O)N[C@H](Cc1ccc(OCc2ccccc2F)cc1)C(=O)O
6 | Active |  |  |  |  |  | CCC(C(=O)Oc1ccc(C[C@@H](NC(=O)C(=O)O)C(=O)O)cc1)c1ccccc1 (some centres not stated)
7 | Active |  |  |  |  |  | O=C(Cc1ccccc1)Oc1ccc(C[C@@H](NC(=O)C(=O)O)C(=O)O)cc1
8 | Active | 1 | 82.9 |  |  |  | Cc1noc(C)c1S(=O)(=O)Oc1ccc(C[C@@H](NC(=O)C(=O)O)C(=O)O)cc1
9 | Active | 5.7 | 14.7 |  |  |  | O=C(O)C(=O)N[C@H](Cc1ccc(OS(=O)(=O)c2ccccc2)cc1)C(=O)O
10 | Active |  | 5.4 | 21 | 12 | inactive | O=C(O)C(=O)N[C@H](Cc1ccc(OS(=O)(=O)c2ccc(Br)cc2)cc1)C(=O)O
11 | Active |  |  |  |  |  | O=C(O)C(=O)N[C@H](Cc1ccc(OC(=O)N2CCOCC2)cc1)C(=O)O
12 | Active | 3.5 | 20.1 |  |  |  | O=C(O)C(=O)N[C@H](Cc1ccc(OC(=O)c2ccco2)cc1)C(=O)O
13 | Active |  | 11.7 | 38 | 20 | inactive | O=C(O)C(=O)N[C@H](Cc1ccc(OS(=O)(=O)c2ccc(F)cc2)cc1)C(=O)O
14 | Active |  |  |  |  |  | O=C(O)C(=O)N[C@H](Cc1ccc(OC(=O)c2cccs2)cc1)C(=O)O
15 | Active | 1.7 | 37.1 | 76 |  |  | O=C(O)C(=O)N[C@H](Cc1ccc(OCc2ccccc2)cc1)C(=O)O
16 | Active | 2 | 14.8 | 59 | 13 |  | O=C(O)C(=O)N[C@H](Cc1ccc(OCC(=O)c2ccc(N3CCCC3)cc2)cc1)C(=O)O
17 | Active |  |  |  |  |  | O=C(O)C(=O)N[C@H](Cc1ccc(OC(=O)c2cc3ccccc3s2)cc1)C(=O)O
18 | Active | 0.9 | 326 |  |  |  | O=C(O)C(=O)N[C@H](Cc1ccc(OCCCN2C(=O)c3ccccc3C2=O)cc1)C(=O)O
19 | Active |  | 8.6 | 61 | 13 | inactive | CC(C)(C)c1ccc(S(=O)(=O)Oc2ccc(C[C@@H](NC(=O)C(=O)O)C(=O)O)cc2)cc1
20 | Active |  |  |  |  |  | CC(C)CC(=O)Oc1ccc(C[C@@H](NC(=O)C(=O)O)C(=O)O)cc1
21 | Active |  |  |  |  |  | O=C(Cc1ccc(Cl)cc1)Oc1ccc(C[C@@H](NC(=O)C(=O)O)C(=O)O)cc1
22 | Active |  |  |  |  |  | O=C(O)C(=O)N[C@H](Cc1ccc(OC(=O)C2CCCCC2)cc1)C(=O)O
